T cruzi growth-1 – inhibitors of T. cruzi proliferation; actives 5.9% (n = 77,000); T. cruzi beta-gal in NIH3T3, GalScreen luminescence, 90 h; inhibition, % at 8.34 µM;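 active means mean inhibition above about 93%, with at least 55% of replicates each passing it, limit read from the data, passing the limit was not always enough; inconclusive means only one of those two conditions holds; inactive means neither condition holds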
Pf Dd2 inh – blocks growth of Plasmodium falciparum Dd2 parasites. activity change, % at 10 µM. actives 2.3% (n = 94,000). P. falciparum Dd2 growth, SYBR Green, 72 h; active compounds read low. AID 1159554; in the data active means activity change below about -80%; inconclusive means no clear call, values can overlap the other calls
KDM4C inh – KDM4C (human) demethylase inhibition | GST-KDM4C 2-372, H3K9me3 peptide, LANCE TR-FRET | inhibition, % at 12.5 µM | actives 0.15% (n = 96,000);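 active means mean replicate inhibition above about 25%, with at least 55% of replicates also reaching it, limit read from the data, passing the limit was not always enough; inconclusive means only one of those two conditions met; inactive means neither condition met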
Target sequence (Q9H3R0 2-372 limits assumed): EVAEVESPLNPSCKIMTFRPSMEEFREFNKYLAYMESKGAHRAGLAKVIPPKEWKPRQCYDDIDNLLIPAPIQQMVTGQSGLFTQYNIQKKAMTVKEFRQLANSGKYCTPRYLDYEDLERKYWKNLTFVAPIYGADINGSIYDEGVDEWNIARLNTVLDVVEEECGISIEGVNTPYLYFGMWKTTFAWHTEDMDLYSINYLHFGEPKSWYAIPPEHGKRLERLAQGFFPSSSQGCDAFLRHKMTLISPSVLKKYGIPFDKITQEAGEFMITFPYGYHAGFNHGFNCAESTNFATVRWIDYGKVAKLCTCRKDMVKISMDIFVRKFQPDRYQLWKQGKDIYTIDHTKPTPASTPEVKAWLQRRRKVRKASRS
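Test system: N-terminal GST-fused human GASC-1 (KDM4C) fragment, residues 2-372; quantity: GASC-1 enzyme at 10 nM final in reaction; dosing: single dose; schedule: 30 min demethylation and 1 h detection at room temperature; signal: LANCE TR-FRET, excitation 340 nm, emissions 618 and 671 nm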
IDH1 mut inh – IDH1 R132H (human) inhibition; O75874; IDH1 R132H reductase, diaphorase/resazurin fluorescence, 60 min; inhibition, % at 10 µM; actives 0.18% (n = 70,000); in the data active means inhibition above about 34%; inconclusive means no clear call, values can overlap the other calls; inactive means below about 11%;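 further: 0% = DMSO and 100% = no enzyme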
T cruzi growth-2 – inhibitors of T. cruzi proliferation; shares compounds with T cruzi growth-1; T. cruzi beta-gal in NIH3T3, GalScreen luminescence, 90 h; inhibition, % at 8.35 µM; actives 72% (n = 5,600);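 active means mean replicate inhibition above about 95% and at least 55% of replicates individually reaching it, limit read from the data; inconclusive means only one of the two criteria is met; inactive means neither criterion is met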
T cruzi growth-3 – Trypanosoma cruzi proliferation inhibition | AID 651740 | shares compounds with T cruzi growth-1 | actives 21% (n = 5,600) | inhibition, % at 2.09 µM | T. cruzi beta-gal in NIH3T3, GalScreen luminescence, 90 h;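 active means mean inhibition above about 95%, with at least 55% of replicates also reaching it, limit read from the data; inconclusive means meets just one of the two conditions; inactive means meets neither condition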;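 further: plate controls were neutral control median for no effect and positive control median for full effect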
3T3 cytotox – NIH/3T3 (mouse) viability loss; shares compounds with T cruzi growth-1; NIH/3T3 viability, CellTiter-Glo ATP luminescence, 90 h; cytotoxicity (signal decrease), % at 8.35 µM; actives 14% (n = 5,600);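 active means mean signal decrease across replicates above about 35% based on untreated-well scatter, with enough replicates individually passing, limit read from the data; inconclusive means no rule stated though some were filed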;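 further: 0% = median of neutral control wells and 100% = median of positive control wells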
3T3 cytotox 2 – NIH/3T3 (mouse) viability loss. inhibition, % at 24.9 µM. NIH/3T3 viability, CellTiter-Glo ATP luminescence, 90 h. shares compounds with T cruzi growth-1. actives 56% (n = 5,600);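 active means mean loss of cell viability signal at or above a set limit, and enough replicates individually reaching it; inconclusive means meets only the mean limit or only the replicate share; inactive means meets neither condition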;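 further: 0% = median of neutral control wells and 100% = median of positive control wells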
* hit, by the source's call; u = inconclusive; x = no result shown. An excerpt weighted towards active compounds, which were near 5.8% of everything screened.

SMILES	T cruzi growth-1	Pf Dd2 inh	KDM4C inh	IDH1 mut inh	T cruzi growth-2	T cruzi growth-3	3T3 cytotox	3T3 cytotox 2
C[C@@H]1CCCCO[C@H](CN(C)Cc2ccc3c(c2)OCO3)[C@H](C)CN([C@@H](C)CO)C(=O)c2cc(NC(=O)Nc3cccc4ccccc34)ccc2O1	116*	-78	-3	-7	92	103*	24	103*
COc1ccc(CN2C[C@@H](C)[C@H](OC)CN(C)C(=O)c3cc(NC(=O)c4nc5ccccc5s4)ccc3OC[C@@H]2C)cc1	x	-71	0	0	x	x	x	x
C[C@@H]1CN([C@H](C)CO)C(=O)c2cc(N(C)C)ccc2O[C@@H]1CN(C)Cc1ccc(C(=O)Nc2ccccc2N)cc1	103*	-70	x	x	90	81	74*	94*
C[C@@H]1CCCCO[C@H](CN(C)C(=O)C2CCCCC2)[C@H](C)CN([C@H](C)CO)C(=O)c2cc(NC(=O)Nc3cccc4ccccc34)ccc2O1	117*	-90*	-1	x	105*	113*	-28	-18
C[C@@H]1CCCCO[C@@H](CN(C)Cc2ccccc2)[C@@H](C)CN([C@H](C)CO)C(=O)c2cc(NC(=O)Nc3ccc4c(c3)OCO4)ccc2O1	43	36	-1	0	x	x	x	x
CCCNC(=O)[C@@H]1[C@@H](CO)[C@@H]2Cn3c(ccc(C4=CCCC4)c3=O)[C@H]1N2C(C)=O	106*	13	2	x	108*	16	3	-6
CC(C)NC(=O)Nc1ccc2c(c1)CC(=O)N([C@H](C)CO)C[C@@H](C)[C@H](CN(C)Cc1ccc(C(=O)Nc3ccccc3N)cc1)O2	14	-12	-1	0	x	x	x	x
CC(C)CC#Cc1cnc2c(c1)C(=O)N([C@H](C)CO)C[C@H](C)[C@@H](CN(C)Cc1ccc(F)cc1)O2	48	-30	-1	-2	x	x	x	x
CC(C)=CCC/C(C)=C/CC/C(C)=C/CSCC(=O)O	x	x	x	0	x	x	x	x
C[C@H](CO)N1C[C@H](C)[C@@H](CN(C)S(=O)(=O)c2ccc(F)cc2)Oc2c(NS(C)(=O)=O)cccc2C1=O	-206	13	x	1	x	x	x	x
COc1ccccc1NC(=O)Nc1ccc2c(c1)C(=O)N(C)C[C@H](OC)[C@@H](C)CN(C)[C@H](C)CO2	2	-20	0	0	x	x	x	x
C[C@@H]1CCCCO[C@@H](CN(C)S(=O)(=O)c2cccs2)[C@H](C)CN([C@H](C)CO)C(=O)c2cc(NS(=O)(=O)c3ccc(Cl)cc3)ccc2O1	92	-69	0	3	x	x	x	x
C[C@H](CO)N1C[C@H](C)[C@H](CN(C)C(=O)CC2CC2)Oc2cc(C#CCC3CCCC3)ccc2S1(=O)=O	121*	-66	-4	3	99*	63	2	104*
CCn1cc(C(=O)O)c(=O)c2cnc(N3CCCC3)nc21	x	x	x	0	x	x	x	x
O=C(c1ccccn1)N1CC[C@@H]2[C@H]1c1cc(-c3cccc(F)c3)ccc1N[C@@H]2CO	49	3	-1	x	x	x	x	x
O=C(Nc1cccc(F)c1)N1CCCCN2[C@H](C1)[C@H](c1ccc(-c3ccccc3F)cc1)[C@@H]2CO	110*	16	0	x	112*	94	11	33*
COc1cccc(-c2ccc3c(c2)O[C@H](CN(C)C(=O)C2CC2)[C@H](C)CN([C@H](C)CO)S3(=O)=O)c1	80	7	2	x	x	x	x	x
N#C[C@@H]1[C@H](c2ccc(C#CC3CCCC3)cc2)[C@@H](CO)N1S(=O)(=O)c1ccccc1	97*	-16	-1	x	96*	107*	13	108*
Cc1ccc(-c2ccc3c(c2)O[C@@H](CN(C)C(=O)Nc2ccc(F)cc2)[C@H](C)CN([C@H](C)CO)S3(=O)=O)cc1	64	-62	0	-1	x	x	x	x
CCCNC(=O)C[C@H]1CC[C@H]2[C@@H](COC[C@H](O)CN2C(=O)Nc2ccccc2OC)O1	117*	-22	1	x	97*	0	-8	-10
C[C@@H]1CN([C@H](C)CO)S(=O)(=O)c2ccc(-c3cncnc3)cc2O[C@@H]1CN(C)C(=O)CN(C)C	-56	50	2	0	x	x	x	x
CCCN1[C@H](C(=O)N[C@@H](C)c2ccccc2)[C@@H](CO)[C@@H]2Cn3c(ccc(-c4ccccc4)c3=O)[C@@H]21	u	-1	8	x	104*	53	2	52*
O=C(CN1CCOCC1)N1CCCCN2[C@H](C1)[C@H](c1ccc(C#Cc3ccccc3F)cc1)[C@@H]2CO	107*	-6	0	x	55	22	32	89*
C[C@@H]1CN([C@H](C)CO)C(=O)Cc2cc(NS(=O)(=O)c3ccccc3)ccc2O[C@H]1CN(C)C(=O)Nc1ccc(C(F)(F)F)cc1	23	-26	1	1	x	x	x	x
Cc1noc(C)c1S(=O)(=O)Nc1ccc2c(c1)CC(=O)N([C@H](C)CO)C[C@H](C)[C@@H](CN(C)Cc1ccc(C(=O)Nc3ccccc3N)cc1)O2	x	-74	-1	-1	x	x	x	x
SMILES	T cruzi growth-1	Pf Dd2 inh	KDM4C inh	IDH1 mut inh	T cruzi growth-2	T cruzi growth-3	3T3 cytotox	3T3 cytotox 2
COc1ccc(NC(=O)N(C)C[C@@H]2OCc3cnnn3CCCC(=O)N([C@H](C)CO)C[C@H]2C)c(OC)c1	-22	0	4	x	x	x	x	x
COc1ccc(CN(C)C[C@H]2Oc3ccc(NS(=O)(=O)c4ccc(OC)cc4)cc3CC(=O)N([C@H](C)CO)C[C@H]2C)cc1	84	13	0	x	x	x	x	x
CC(C)NC(=O)N1CCCCN2[C@H](C1)[C@H](c1ccc(C#Cc3ccccc3F)cc1)[C@@H]2CO	70	1	-1	x	x	x	x	x
CCCC#Cc1ccc2c(c1)[C@@H]1[C@@H](CCN1S(=O)(=O)c1ccccc1F)[C@@H](CO)N2	x	-64	-3	x	x	x	x	x
OC[C@@H]1Nc2ccc(-c3ccccc3)cc2[C@H]2[C@@H]1CCN2Cc1ccc(F)cc1	105*	-61	0	x	104*	111*	12	103*
CO[C@H]1CN(C)C(=O)c2ccc(NC(=O)c3ccc(F)cc3)cc2OC[C@@H](C)NC[C@H]1C	3	8	0	0	x	x	x	x
Cc1ccc(S(=O)(=O)Nc2ccc3c(c2)C(=O)N([C@@H](C)CO)C[C@@H](C)[C@H](CN(C)C(=O)Nc2ccc(F)cc2)OCCCC[C@@H](C)O3)cc1	u	-50	0	1	101*	82	9	24
C[C@H]1CN([C@@H](C)CO)S(=O)(=O)c2ccc(-c3cccc(F)c3)cc2O[C@H]1CN(C)S(=O)(=O)c1ccccc1	119*	-63	-1	0	99*	106*	42*	62*
C[C@@H]1CCCCO[C@@H](CN(C)Cc2ccc3c(c2)OCO3)[C@H](C)CN([C@@H](C)CO)C(=O)c2cc(NC(=O)Nc3cccc4ccccc34)ccc2O1	u	-72	-4	x	104*	u	13	47*

Screens: PubChem, Broad Institute
